Reference: PMC8828683 (Stem Cell Reports, 2022)

Tests used:
SCUi24 iPSC = test: Cells with <2N DNA by FACS of permeabilized cells stained with PI; format: cell-based, human; settings: read-out: IC50 DNA (50% of cells with <2N DNA)
How it was run: (§1)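 Cells were exposed to a range of test compound concentrations alongside vehicle (DMSO) controls. They were then permeabilized, stained with propidium iodide, and DNA content was read by flow cytometry. IC50 is the concentration at which 50% of cells hold <2N DNA, from 3 independent repetitions with SEM. Line averages and differentiated/pluripotent ratios are derived from these IC50s. NTERA-2 was also run as a time course at 5 μM, normalized to vehicle at each time point.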

[1] = system: SCUi24-diff (spontaneously differentiated SCUi24 iPSCs); test: as above; format: cell-based, human; settings: read-out: IC50 DNA (50% of cells with <2N DNA)
How it was run: as §1

VeroE6 cells = test: Inhibition of cell proliferation; format: cell-based, monkey; settings: read-out: IC50 inhibition of proliferation
human pluripotent cells = test: DNA loss; format: cell-based
How it was run: as §1

TERA-2 ECC [2] = test: Live cells / PCD by FACS of nonpermeabilized cells stained with annexin-V and PI; format: cell-based, human; settings: read-out: IC50 Live Cells, 4 days
How it was run: (§2)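 Cells were seeded so that vehicle wells stayed subconfluent, then treated with a range of test compound concentrations for 4 days. Without permeabilization, they were stained with annexin-V-FITC and propidium iodide and analysed by flow cytometry. Double-negative cells (Q3) were scored as live and Q1+Q2 as programmed death. Vehicle was set to 100% viable and 0% dead. Results are the mean of three independent assays with SEM; group averages and ratios are derived from the IC50s.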

differentiated cells [3] = test: ATP loss, summary over differentiated cell lines; format: cell-based; settings: read-out: IC50 ATP loss, on average
How it was run: (§3)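 Cellular ATP was measured with a CellTiter-Glo luminescence viability assay after exposure to a concentration range of test compound. IC50 is the average of three independent assays. Mean IC50s across differentiated or human pluripotent lines, and their ratio, are derived from the per-line values.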

GCT27D.C1 ECC [4] = test: Live cells / PCD by FACS of nonpermeabilized cells stained with annexin-V and PI; format: cell-based, human; settings: read-out: IC50 Live Cells, 4 days
How it was run: as §2

WA09/H9 ESC [5] = test: Cellular ATP level; format: cell-based, human; settings: read-out: IC50 ATP
How it was run: as §3

NTERA-2 ECC [6] = test: Cells with <2N DNA by FACS of permeabilized cells stained with PI; format: cell-based, human
How it was run: as §1

[7] = system: H108 normal skin fibroblast; test: Live cells / PCD by FACS of nonpermeabilized cells stained with annexin-V and PI; format: cell-based, human; settings: read-out: IC50 Live Cells; H108, 4 days
How it was run: as §2

NTERA-2 ECC [8] = test: Cellular ATP level; format: cell-based, human; settings: read-out: IC50 ATP
How it was run: as §3

Toxicity studies in mice = format: in vivo, mouse; settings: doses from 20 to 100 mg/kg body weight
[9] = system: HBEC normal lung epithelial; test: Live cells / PCD by FACS of nonpermeabilized cells stained with annexin-V and PI; format: cell-based, human; settings: read-out: IC50 Live Cells
How it was run: as §2

differentiated cells [10] = test: Inhibition of cell proliferation; format: cell-based; settings: read-out: IC50 inhibition of proliferation; insensitive differentiated cells
H1 ESCs = test: Immunoblotting of total cell extracts; format: cell-based, human
How it was run: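 Cells were cultured with 2.5 μM test compound for up to 96 h, and attached plus unattached cells were pooled. Whole-cell RIPA lysates were run on 4–12% Bis-Tris gels, transferred to nitrocellulose and blocked in 5% milk/TBS. Primary antibodies went on overnight at 4°C, followed by infrared secondary antibodies and imager quantitation. Each blot carried untreated U2OS as a shared standard, with Ponceau-S histones for normalization and lighter exposures for quantitation. Adriamycin for 24 h (NTERA-2 1 μM, H108 2 μM) served as a DNA-break control.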

[11] = system: HFF-1 normal skin fibroblast; test: Cellular ATP level; format: cell-based, human; settings: read-out: IC50 ATP
How it was run: as §3

[12] = system: human pluripotent cells (ESC, iPSC, ECC lines); test: PCD / live cell loss; format: cell-based; settings: ratio of average IC50
How it was run: as §2

[13] = system: HBEC normal lung epithelial; test: Cellular ATP level; format: cell-based, human; settings: read-out: IC50 ATP
How it was run: as §3

WA09/H9 ESC [14] = test: Cells with <2N DNA by FACS of permeabilized cells stained with PI; format: cell-based, human
How it was run: as §1

[15] = system: HFF-1 normal skin fibroblast; test: Live cells / PCD by FACS of nonpermeabilized cells stained with annexin-V and PI; format: cell-based, human; settings: read-out: IC50 Live Cells; HFF-1
How it was run: as §2

GCT27D.C1 ECC [16] = test: Cells with <2N DNA by FACS of permeabilized cells stained with PI; format: cell-based, human
How it was run: as §1

TERA-2 ECC [17] = test: Cellular ATP level; format: cell-based, human; settings: read-out: IC50 ATP
How it was run: as §3

[18] = system: human pluripotent cells (ESCs, iPSCs, ECCs); test: ATP loss, summary over pluripotent cell lines; format: cell-based
How it was run: as §3

[19] = system: Mouse Gmnn(fl/fl);ER-Cre/+ ESCs; test: Cellular DNA content by FACS of permeabilized cells stained with PI; format: cell-based
How it was run: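 Mouse Gmnn(fl/fl);ER-Cre/+ embryonic stem cells were grown with 3 μM test compound (from a 20 mM DMSO stock) or DMSO vehicle for the indicated times. Attached and unattached cells were pooled, permeabilized and stained with propidium iodide. DNA content was measured by flow cytometry, scoring the fraction of cells with <2N DNA.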

[20] = H1, 2.5 μM WX8, normalized to histones
[21] = ratio differentiated/pluripotent

## C(=N\Nc1nc(Nc2ccccc2)nc(N2CCOCC2)n1)/c1c[nH]c2ccccc12 [WX8]
SCUi24 iPSC
  IC50: 1 µM
[1]
  IC50: > 10 µM
VeroE6 cells
  IC50: 0.45 µM
Human pluripotent cells; ratio of average IC50
  Difference in DNA loss, differentiated vs pluripotent cells: 24 fold
Human pluripotent cells; read-out: IC50 DNA loss, on average, average over human pluripotent cells
  IC50: 2.8 µM
TERA-2 ECC [2]
  IC50: 5 µM
Differentiated cells [3]
  IC50: 15.8 µM
GCT27D.C1 ECC [4]
  IC50: 0.28 µM
WA09/H9 ESC [5]
  IC50: 0.26 µM
NTERA-2 ECC [6]; NTERA-2, 5 μM WX8, 96h (4 days)
  Cells with <2N DNA: > 80%
NTERA-2 ECC [6]; read-out: IC50 DNA (50% of cells with <2N DNA), NTERA-2 ECC
  IC50: 3.5 µM
[7]
  IC50: 50 µM
NTERA-2 ECC [8]
  IC50: 0.48 µM
Toxicity studies in mice
  Maximum dose at which no indication of mouse impairment was observed: 40 mg/kg
[9]
  IC50: 140 µM
Differentiated cells [10]
  IC50: > 100 µM
H1 ESCs; H1, 2.5 μM WX8
  CASP3 cleavage: < 2%
  PARP cleavage: 20%
H1 ESCs; [20]
  Accumulation of p62 protein: < 2 fold
  Accumulation of total LC3 protein: 2 fold
H1 ESCs; H1, WX8
  CASP12 cleavage: < 2%
  Cleaved CASP7: not detected
[11]
  IC50: 28 µM
[12]
  Difference in the initiation of PCD, differentiated vs pluripotent cells: 35 fold
[13]
  IC50: 6 µM
WA09/H9 ESC [14]; [21]
  Range of sensitivity to WX8-induced cell death (DNA loss), HBEC/H9: 5 fold
WA09/H9 ESC [14]; read-out: IC50 DNA (50% of cells with <2N DNA), WA09/H9 ESC
  IC50: 5 µM
[15]
  IC50: 75 µM
GCT27D.C1 ECC [16]; [21]
  Range of sensitivity to WX8-induced cell death (DNA loss), H108/GCT27DC1: 700 fold
GCT27D.C1 ECC [16]; read-out: IC50 DNA (50% of cells with <2N DNA), GCT27D.C1 ECC
  IC50: 0.2 µM
TERA-2 ECC [17]
  IC50: 3 µM
[18]; ratio of average IC50
  Difference in ATP loss, differentiated vs pluripotent cells: 13 fold
[18]; read-out: IC50 ATP loss, on average, average over human pluripotent cells
  IC50: 1.2 µM
[19]; 3 μM WX8, 72 hr
  Cells with <2N DNA: > 90%
[19]; 3 μM WX8, within 32 h
  Cells with <2N DNA: 50%
